The results in this text go back to ChEMBL document CHEMBL1121665, “Synthesis and antiallergy activity of 4-oxo-4H-pyrido[1,2-a]thieno[2,3-d]pyrimidines” (1981).

Activity calls are given as the source filed them. The rule behind the calls is not given here.

For test [1], the system named is Rattus norvegicus. Put plainly: Antiallergic activity in the rat passive cutaneous anaphylaxis at dose 5 mg/kg after ip. To be noted: route intraperitoneal. Format: functional. The procedure, abridged:
(§1)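 Rats were immunized with ovalbumin 1 mg im plus about 10^10 Bordetella pertussis organisms (as pertussis vaccine) ip. Drug was suspended in 1% gum tragacanth/saline and given orally or ip 10–15 min before iv challenge with ovalbumin 1 mg plus 0.25% Evans blue. Wheal diameter was read 30 min later; n=5 per group; Student's t test.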

Test [2] deals with Rattus norvegicus. Put plainly: Compound was tested for antiallergic activity in the rat passive cutaneous anaphylaxis at dose 5 mg/kg after po. Format: functional. Summed up: as §1
The test system of test [3] is Rattus norvegicus. Put plainly: Compound was tested for antiallergic activity in the rat passive cutaneous anaphylaxis at dose 5 mg/kg after po; No significant activity. On the set-up: dose 5 mg/kg. Format: functional, organism-based. Summed up: as §1
For test [4], the system named is Rattus norvegicus. Put plainly: Compound was tested for antiallergic activity in the rat passive cutaneous anaphylaxis at dose 0.1 mg/kg after intravenous administration. Format: functional. The procedure, abridged: (§2)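 Ovalbumin/pertussis-immunized rat antiserum was titrated intradermally on the back 48 h before challenge. Compound was given iv, dissolved directly in the challenge solution (ovalbumin 1 mg in 1 mL saline, 0.25% Evans blue), with slight molar excess NaHCO3 if needed. Wheal diameter was measured 30 min later. Percent inhibition was taken at the highest antiserum level versus control, corrected for the extrapolated base value; groups of five.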

Test [5] has as its system Rattus norvegicus. Put plainly: Compound was tested for antiallergic activity in the rat passive cutaneous anaphylaxis at dose 0.5 mg/kg after po. Format: functional. Summed up:
as §1

In test [6] the test system is Rattus norvegicus. Put plainly: Compound was tested for antiallergic activity in the rat passive cutaneous anaphylaxis at dose 5 mg/kg after ip; No significant activity. Format: functional, organism-based. On the set-up: dose 5 mg/kg. The procedure, abridged: as §1
Test [7] concerns Rattus norvegicus. Put plainly: Compound was tested for antiallergic activity in the rat passive cutaneous anaphylaxis, after peroral administration. Format: functional. Particulars: po, read-out: ID50 (the source's name). The procedure, abridged: as §1
In test [8] the test system is Rattus norvegicus. Nature of the test: Compound was tested for antiallergic activity in the rat passive cutaneous anaphylaxis, after intravenous administration. Format: functional. Particulars: read-out: ID50 (the source's name). Summed up:
as §2

Test [9] concerns Rattus norvegicus. Nature of the test: Compound was tested for antiallergic activity in the rat passive cutaneous anaphylaxis at dose 1-2 mg/kg after iv administration; Inactive. Format: functional, organism-based.
The subject of test [10] is Rattus norvegicus. Nature of the test: Compound was tested for antiallergic activity in the rat passive cutaneous anaphylaxis at dose 1 mg/kg after po. Format: functional. The procedure, abridged:
as §1

In general, inhibition in vivo refers to how much of the control response was suppressed. For the compound `Cc1cc2c(=O)n3cc(C(N)=O)ccc3nc2s1`, the inhibition in vivo at 5 mg/kg in the test on Rattus norvegicus [1] is 100%; in the test on Rattus norvegicus [2], 38%.

`Cc1cc2c(=O)n3cc(C(=O)Nc4nn[nH]n4)ccc3nc2s1` came in with an inhibition in vivo at 5 mg/kg in the test with Rattus norvegicus [1] of 25%. In the test on Rattus norvegicus [3], the inhibition entry is “No significant activity”. For `Cc1cc2c(=O)n3cc(C(=O)O)ccc3nc2s1`, the inhibition in vivo at 5 mg/kg was determined as 100% with Rattus norvegicus [1] and 62% in the test with Rattus norvegicus [2]. `CCCCc1cc2c(=O)n3cc(C(N)=O)ccc3nc2s1` registered an inhibition in vivo at 5 mg/kg in the test with Rattus norvegicus [1] of 25%. The inhibition entry in the test on Rattus norvegicus [3] is “No significant activity”. With `O=C(O)c1ccc2nc3sc(-c4ccccc4)cc3c(=O)n2c1`, the inhibition in vivo at 5 mg/kg in the test with Rattus norvegicus [1] and in the test on Rattus norvegicus [2] was 17% throughout. Regarding `CCc1cc2c(=O)n3cc(C(N)=O)ccc3nc2s1`, the inhibition in vivo at 5 mg/kg in the test with Rattus norvegicus [1] amounted to 46%. For the same compound, the inhibition entry in the test with Rattus norvegicus [3] was “No significant activity”. For `O=c1c2cc(-c3ccccc3)sc2nc2ccc(-c3nnn[nH]3)cn12` the same measures were 84% and “No significant activity”. `CCc1cc2c(=O)n3cc(C(=O)O)ccc3nc2s1` showed an inhibition in vivo at 0.1 mg/kg in the test on Rattus norvegicus [4] of 33%. The compound also gave an inhibition in vivo at 0.5 mg/kg in the test with Rattus norvegicus [5] of 69%. In the test with Rattus norvegicus [1], this compound gave an inhibition in vivo at 5 mg/kg of 100%. In the case of `O=C(Nc1nn[nH]n1)c1ccc2nc3sc(-c4ccccc4)cc3c(=O)n2c1`, in the test with Rattus norvegicus [1], the inhibition in vivo at 5 mg/kg was determined as 17%. The inhibition entry in the test on Rattus norvegicus [3] is “No significant activity”. `CCc1cc2c(=O)n3cc(C(=O)Nc4nn[nH]n4)ccc3nc2s1` gave an inhibition in vivo at 5 mg/kg in the test on Rattus norvegicus [1] of 62%. The inhibition result in the test with Rattus norvegicus [3] is “No significant activity”. With `CC(C)c1cc2c(=O)n3cc(C(=O)O)ccc3nc2s1`, in the test with Rattus norvegicus [1], 5 mg/kg produced 100% inhibition in vivo. The same measure, in the same setting: then `CCCCc1cc2c(=O)n3cc(-c4nnn[nH]4)ccc3nc2s1`, with 26%. Compound `CCc1cc2c(=O)n3cc(C#N)ccc3nc2s1` showed an inhibition in vivo at 5 mg/kg in the test with Rattus norvegicus [1] of 13%. Further, in the test with Rattus norvegicus [3], the inhibition entry was “No significant activity”. On to `Cc1sc2nc3ccc(C#N)cn3c(=O)c2c1C`, for which 5 mg/kg produced 14% inhibition in vivo in the test with Rattus norvegicus [1]. In the case of `Cc1sc2nc3ccc(-c4nnn[nH]4)cn3c(=O)c2c1C`, the inhibition in vivo at 5 mg/kg in the test with Rattus norvegicus [1] stood at 30%; in the test on Rattus norvegicus [2], 21%. Take `CC(C)c1cc2c(=O)n3cc(-c4nnn[nH]4)ccc3nc2s1`: testing at 5 mg/kg in the test with Rattus norvegicus [1] gave an inhibition in vivo of 28%. For `CCOC(=O)c1sc2nc3ccc(C(=O)OC)cn3c(=O)c2c1C`, the inhibition entry in the test on Rattus norvegicus [6] was “No significant activity”. In the case of `CCOC(=O)c1ccc2nc3sc(C(C)C)cc3c(=O)n2c1`, the inhibition in vivo at 5 mg/kg in the test on Rattus norvegicus [1] is 63%. The compound `Cc1cc2c(=O)n3cc(-c4nnn[nH]4)ccc3nc2s1` displayed an inhibition in vivo at 5 mg/kg with Rattus norvegicus [1] of 100%. Also, the inhibition entry in the test with Rattus norvegicus [3] is “No significant activity”. Take `COC(=O)c1ccc2nc3scc(C)c3c(=O)n2c1`: testing at 5 mg/kg with Rattus norvegicus [1] gave an inhibition in vivo of 23%. On the same count and under the same terms, with `CCCCc1cc2c(=O)n3cc(C(=O)O)ccc3nc2s1` the figure was 52%. Turning to `CCc1cc2c(=O)n3cc(C(=O)OC)ccc3nc2s1`, the inhibition in vivo at 5 mg/kg in the test with Rattus norvegicus [1] worked out at 100%; in the test on Rattus norvegicus [2], 75%. For `Cc1cc2c(=O)n3cc(C#N)ccc3nc2s1` the same measures were 88% and 100%. In the case of `CCCCc1cc2c(=O)n3cc(C(=O)Nc4nn[nH]n4)ccc3nc2s1`, the inhibition in vivo at 5 mg/kg in the test on Rattus norvegicus [1] turned out to be 18%.

As for `Cc1sc2nc3ccc(C(=O)Nc4nn[nH]n4)cn3c(=O)c2c1C`, the inhibition in vivo at 5 mg/kg with Rattus norvegicus [1] was 94%. Moreover, the inhibition result with Rattus norvegicus [3] is “No significant activity”. For `O=C1c2ccccc2S(=O)(=O)c2cc(-c3nn[nH]n3)ccc21` [DOXANTRAZOLE], the ED50 came to 5 mg/kg in the test on Rattus norvegicus [7] and 1.5 mg/kg in the test with Rattus norvegicus [8].

`CC(C)c1cc2c(=O)n3cc(C(N)=O)ccc3nc2s1` returned an inhibition in vivo at 5 mg/kg in the test with Rattus norvegicus [1] of 100%. `Cc1sc2nc3ccc(C(=O)O)cn3c(=O)c2c1C` registered an inhibition in vivo at 5 mg/kg in the test on Rattus norvegicus [1] of 28%. In addition, the inhibition result with Rattus norvegicus [3] is “No significant activity”. Take `O=C(O)c1cc(=O)c2c(OCC(O)COc3cccc4oc(C(=O)O)cc(=O)c34)cccc2o1`: the ID50 entry with Rattus norvegicus [9] was “inactive”. `CCCc1cc2c(=O)n3cc(C(=O)O)ccc3nc2s1` registered an inhibition in vivo at 1 mg/kg with Rattus norvegicus [10] of 18%. In the test with Rattus norvegicus [1], the inhibition in vivo at 5 mg/kg is 68%. As for `CCc1cc2c(=O)n3cc(-c4nnn[nH]4)ccc3nc2s1`, in the test with Rattus norvegicus [4], 0.1 mg/kg produced 56% inhibition in vivo. Besides, at 0.5 mg/kg the inhibition in vivo in the test on Rattus norvegicus [5] was 38%. Moreover, in the test on Rattus norvegicus [1], the inhibition in vivo at 5 mg/kg turned out to be 97%. Regarding `CCCc1cc2c(=O)n3cc(-c4nnn[nH]4)ccc3nc2s1`, the results for the inhibition in vivo at 5 mg/kg in the test on Rattus norvegicus [1] and in the test with Rattus norvegicus [2] were 100% and 67%, respectively. Take `CC(C)c1cc2c(=O)n3cc(C(=O)Nc4nn[nH]n4)ccc3nc2s1`: at 5 mg/kg the inhibition in vivo in the test with Rattus norvegicus [1] was 30%.
